PostGolgi yeast: growth inhibition of a yeast mutant, post-Golgi transport screen. actives 0.9% (n = 98,000). post-Golgi transport phenotypic cell assay. AID 739. inhibition, % at 10 µM;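 note: yeast cells grown in 1536-well plates; yeast grown about 18 h at 30C before absorbance read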
E coli WT exp: growth inhibitors of E. coli BW25113 wild type. OD600 absorbance. growth inhibition, % at 100 µM. actives 0.15% (n = 98,000). AID 710;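 active = growth inhibition above about 50% at one test dose, limit read from the data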;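 note: growth measured after 20 h incubation at 37 °C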
DAT uptake mod: human DAT dopamine uptake with cocaine, either direction. LLC-PK1 hDAT cells, [14C]-dopamine uptake with cocaine IC80; actives deviate in either direction. B-score at 10 µM. actives 1.3% (n = 110,000). AID 449768;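 active = Z score or B-score, a plate-position-corrected score, falls beyond the plate's 99.7% confidence bounds, in either direction; inactive = both scores lie inside the 99.7% bounds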
Target sequence (Q01959 whole entry, looked up): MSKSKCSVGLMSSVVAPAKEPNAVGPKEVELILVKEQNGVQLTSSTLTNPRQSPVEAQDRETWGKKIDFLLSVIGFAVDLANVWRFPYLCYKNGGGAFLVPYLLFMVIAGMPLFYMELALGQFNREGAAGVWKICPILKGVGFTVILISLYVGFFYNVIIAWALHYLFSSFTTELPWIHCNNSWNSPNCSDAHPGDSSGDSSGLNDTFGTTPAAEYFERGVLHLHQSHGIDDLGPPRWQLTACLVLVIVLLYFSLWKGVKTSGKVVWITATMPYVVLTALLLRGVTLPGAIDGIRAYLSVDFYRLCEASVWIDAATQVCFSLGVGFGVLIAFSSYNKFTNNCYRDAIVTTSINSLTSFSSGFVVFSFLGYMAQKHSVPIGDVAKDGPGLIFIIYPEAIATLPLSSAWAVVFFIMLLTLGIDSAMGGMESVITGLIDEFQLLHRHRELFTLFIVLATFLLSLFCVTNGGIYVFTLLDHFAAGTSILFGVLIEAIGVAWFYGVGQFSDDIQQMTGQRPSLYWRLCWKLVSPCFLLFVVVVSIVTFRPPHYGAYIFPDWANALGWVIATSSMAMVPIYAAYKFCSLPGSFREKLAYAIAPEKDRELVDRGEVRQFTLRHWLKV
D1 mod: allosterically modulates the human D1 dopamine receptor. AID 641. P21728. HEK293 D1, CRE-luciferase, dopamine EC30 potentiation; actives deviate in either direction. B-score at 10 µM. actives 5.9% (n = 58,000);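 active = luminescence count or its row- and column-corrected plate score outside the 99.7% band of the plate's sample wells, on either side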
PostGolgi ctrl: inhibits growth of the yeast control strain; inhibition, % at 10 µM; actives 5% (n = 98,000); efflux-deficient yeast background strain, growth absorbance A615, 16 h
Ecoli tolC: blocks growth of E. coli BW25113 tolC mutant; OD615; AID 573; growth inhibition, % at 10 µM (by protocol); actives 2.2% (n = 65,000);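 active = growth inhibition at or above a cutoff equal to the mean over every tested compound plus 3 SD, cut at about 60% in these data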;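 note: growth measured after 20 h incubation at 37 °C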
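Test system: tolC-deleted E. coli BW25113 | Medium: LB with kanamycin 50 µg/mL | Compound dosing: Single concentration, 10 µM final per compound | Schedule: 37 °C, 20 h exposure | Measured by: OD at 615 nm | Evaluation: Percent growth inhibition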
Hits are given with their value; n = inactive; x = no result given. Compounds with a hit are over-represented: about 9.3% of the library has one in this group of screens. Cut-off read from the data, not from the text of the source, unless noted: active = inhibition above about 30%; inactive = the rest.

SMILES	PostGolgi yeast	E coli WT exp	DAT uptake mod	D1 mod	PostGolgi ctrl	Ecoli tolC
COc1ccc(NS(=O)(=O)c2cccc(C(=O)OCC(=O)Nc3cc(C)on3)c2)cc1	n	n	n	x	42	x
CCn1cc(C(=O)NCC2CCCO2)c(=O)c2cc(S(=O)(=O)N3CCCCCC3)ccc21 (configuration not stated)	n	n	n	n	n	n
Cc1cc(C)cc(NC(=O)CN2CCCN(S(=O)(=O)c3ccc(Br)s3)CC2)c1	n	n	n	x	41.6	x
NC(=O)C1=NOC(CNc2ncc(C(F)(F)F)cc2Cl)C1 (configuration not stated)	n	n	n	x	n	x
CCCCCOc1ccc(CSC(=N)N)cc1[N+](=O)[O-]	n	100.0	n	x	n	x
COc1ccccc1S(=O)(=O)Cc1ccc(C(=O)N2CCN(c3ccc(C)cc3)C(C)C2)o1 (configuration not stated)	n	n	n	-2.8	n	n
Cc1onc(-c2ccccc2Cl)c1C(=O)Nc1nc2c(s1)CCCC2	n	n	n	x	43	x
Cc1c(OCc2ccccc2)c(=O)ccn1Cc1ccc(Cl)cc1	n	n	n	x	43	x
CCOC(=O)[C@@H]1[C@H]2COc3ccccc3[C@@H]2N2C(=O)N(c3cccc(F)c3)C(=O)[C@]12C	x	x	n	x	x	x
S=C(NN=C(C1CC1)C1CC1)Nc1ccccc1	x	x	n	x	x	x
Oc1c(Cl)cc(Cl)cc1C(C#Cc1ccccc1)N1CCOCC1 (configuration not stated)	n	n	n	x	n	x
Cc1cccc(S(=O)(=O)c2c(N)n(/N=C/c3ccco3)c3nc4ccccc4nc23)c1	n	n	n	n	32.4	n
O=C(NCCOc1ccccc1)C1CCCN1C(=O)c1cccs1 (configuration not stated)	n	n	n	n	34	n
CC1(C)CC(=O)C=C(c2cccs2)C1	x	x	n	x	x	x
CCOC(=O)c1cc(CC)sc1NC(=O)Cc1ccsc1	n	n	n	x	n	73
N#CC1=C(N)SC(N)=C(C#N)C1CCC1CCCCC1	n	n	n	n	n	99
Cc1c(C(=O)Nc2ccc(Cl)cn2)oc2ccccc12	n	n	n	n	31	n
O=C(c1cc(-c2cccs2)on1)N1CCN(c2ccccc2)CC1	n	n	x	n	n	n
COc1ccc2c(c1[N+](=O)[O-])CCC/C2=N/OC(=O)c1cccc2ccccc12	n	n	n	x	n	x
CCOC(=O)C1CCCc2c1[nH]c1c(C(=O)O)cccc21 (configuration not stated)	n	n	n	n	n	n
CCCc1cc(=O)[nH]c(SCC(=O)NC(=O)c2ccccc2)n1	n	n	n	n	32	x
COC(=O)Cc1c(C)c2ccc(OCC(C)=O)c(C)c2oc1=O	n	n	n	n	n	n
O=C(Nc1nnc(C2CC2)s1)c1cc(S(=O)(=O)N2CCN(c3ccccc3)CC2)ccc1Cl	n	n	n	x	33	x
N#Cc1sc2nc(-c3ccccc3)cc(-c3ccco3)c2c1N	n	n	n	n	n	n
COc1ccccc1CN=C1NC(=O)C(CC(=O)Nc2ccc(OC)c(OC)c2)S1 (configuration not stated)	n	n	n	x	n	x
SMILES	PostGolgi yeast	E coli WT exp	DAT uptake mod	D1 mod	PostGolgi ctrl	Ecoli tolC
Cn1c(=O)c2c(O)cc(=O)n(-c3ccccc3)c2n(C)c1=O	n	n	n	n	n	n
N#Cc1nc(COc2ccc(-c3ccccc3)cc2)oc1NCCCN1CCOCC1	78	n	n	n	n	n
CCOC(=O)c1ccc(NS(=O)(=O)c2c(N)[nH]c(=O)[nH]c2=O)cc1	x	x	n	x	x	x
C=C(C)COc1ccc2c(C)c(CC(=O)OC)c(=O)oc2c1C	104	n	n	n	109	n
COc1ccc(-c2cc(C(F)(F)F)n3nc(N)nc3n2)cc1	n	n	n	x	n	x
CCOC(=O)c1ccc2[nH]c(C)c(C)c2c1	x	x	n	x	x	x
COC(=O)c1ccc(CSc2nnc(Nc3ccccc3OC)s2)o1	n	n	3.5	n	n	n
O=C(Nc1ccc(O)cc1)c1cc2n(n1)C(C(F)(F)F)CC(c1ccco1)N2 (configuration not stated)	n	n	n	n	n	n
C=CCn1c(Cc2cccs2)nnc1SCC(=O)c1cccc(Br)c1	n	n	n	n	n	n
CC(=O)C(N=Nc1ccccc1)(Sc1nnc(-c2ccccc2)n1-c1ccccc1)C(C)=O	n	n	n	x	47	x
O=S(=O)(c1ccccc1)N(C1=NCCS1)S(=O)(=O)c1ccccc1	n	n	n	n	n	n
Cc1csc(=N)n1CC(=O)N1CCc2ccccc21	n	n	n	n	n	n
O=C1C2ON(c3ccccc3)C(c3ccncc3)C2C(=O)N1c1ccccc1 (configuration not stated)	n	n	n	x	n	n
